From PubChem BioAssay
The sample as a whole holds a higher share of hits than the screen did.
Beta2AR agonist: agonists of human beta-2 adrenergic receptor inducing internalization | AID 504454 | 340,000 tested, 0.43% active | Am2.2-beta2AR cells, FAP receptor internalization, flow cytometry | response, % (no concentration beside the values);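 active = response above a set limit, near 3 SD of response in nonfluorescent compounds, cut at about 42% in these data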
Dynein cargo inh: dynein cargo transport inhibition; 220,000 tested, 0.47% active; AID 1381; 3617.4 mouse cells, GR-EGFP nuclear translocation imaging; test concentration mostly 20 µM; stimulated with dexamethasone, 1 µM; stronger effect = lower value; z-score, hits read low;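 active = plate z-score of nuclear minus cytoplasmic receptor signal below a set negative limit, without overly bright fluorescence or cell loss, cut at about -3.5 in these data, passing the limit was not always enough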;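 note: z-score of nuclear minus cytoplasmic ring GR-EGFP intensity difference per well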
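Buffer or medium: tet-free, stripped-serum medium; reagent: dexamethasone at 1.0 µM final, 30 min; incubation: 48 h induction, 1 h compound, 30 min dex at 37 °C; measured by: formaldehyde fixation, Hoechst nuclear stain, 10x automated fluorescence imaging; read-out: nuclear-to-cytoplasmic GR-EGFP distribution per well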
XBP1 UPR activ: adaptive UPR (XBP1) activation; CHO-XBP1 luciferase reporter, IRE1-XBP1 UPR activation, luminescence; percent of tunicamycin response, DMSO as zero; activation, % at 20 µM; 330,000 tested, 0.33% active;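 active = versus positive control, 20 µM dose yields 30% or more activation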
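Material: CHO cell line with stable XBP1 luciferase reporter; buffer or medium: F12 medium containing 10% fetal bovine serum; compound: single point, 20 µM final compound, 1% DMSO; incubation: 6 h treatment, 37 °C; measured by: glow luminescence from Steady-Glo reagent; evaluation: activation, % of tunicamycin; control set: tunicamycin high, DMSO low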
UPR CHOP act: activators of apoptotic arm of unfolded protein response (CHOP); activation, % at 10 µM; CHO-CHOP luciferase reporter, UPR activation, luminescence; percent of tunicamycin response over DMSO baseline; 330,000 tested, 0.34% active;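 active = at 10 µM dose, activation of 40% or more, normalized to positive control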
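Dosing – one dose, 10 µM in 0.5% DMSO · System – CHO-CHOP cells, stable luciferase reporter of PERK-eIF2a-CHOP signalling · Input – 500 cells/well · Control set – tunicamycin 10 µg/mL final as positive, DMSO-only wells as negative · Timing – 6 h compound treatment, 37 °C · Measure – % activation vs tunicamycin · Technique – luminescence read with Steady-Glo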
CHOP inhibitor: CHOP inhibition in unfolded protein response; CHO-K1 CHOP-promoter luciferase, tunicamycin-induced, 15-18 h; inhibition, % at 10 µM; 220,000 tested, 3.8% active; AID 2732;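 active = compounds that reduced the stress-induced luciferase reporter signal by more than about 70% of percent inhibition, limit read from the data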
p-CIP stab down: p/CIP protein destabilization; decrease of EGFP signal, % at 10 µM; F442A p/CIP-EGFP cells, EGFP fluorescence, 16 h; AID 1984; 290,000 tested, 0.01% active; Q05BA5;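 active = EGFP signal decrease of at least 30% at 10 µM or well 3 SD below plate mean, unless failing retest; inactive = the rest, including hits failing retest or dose response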
Target sequence (Q05BA5 1-1403): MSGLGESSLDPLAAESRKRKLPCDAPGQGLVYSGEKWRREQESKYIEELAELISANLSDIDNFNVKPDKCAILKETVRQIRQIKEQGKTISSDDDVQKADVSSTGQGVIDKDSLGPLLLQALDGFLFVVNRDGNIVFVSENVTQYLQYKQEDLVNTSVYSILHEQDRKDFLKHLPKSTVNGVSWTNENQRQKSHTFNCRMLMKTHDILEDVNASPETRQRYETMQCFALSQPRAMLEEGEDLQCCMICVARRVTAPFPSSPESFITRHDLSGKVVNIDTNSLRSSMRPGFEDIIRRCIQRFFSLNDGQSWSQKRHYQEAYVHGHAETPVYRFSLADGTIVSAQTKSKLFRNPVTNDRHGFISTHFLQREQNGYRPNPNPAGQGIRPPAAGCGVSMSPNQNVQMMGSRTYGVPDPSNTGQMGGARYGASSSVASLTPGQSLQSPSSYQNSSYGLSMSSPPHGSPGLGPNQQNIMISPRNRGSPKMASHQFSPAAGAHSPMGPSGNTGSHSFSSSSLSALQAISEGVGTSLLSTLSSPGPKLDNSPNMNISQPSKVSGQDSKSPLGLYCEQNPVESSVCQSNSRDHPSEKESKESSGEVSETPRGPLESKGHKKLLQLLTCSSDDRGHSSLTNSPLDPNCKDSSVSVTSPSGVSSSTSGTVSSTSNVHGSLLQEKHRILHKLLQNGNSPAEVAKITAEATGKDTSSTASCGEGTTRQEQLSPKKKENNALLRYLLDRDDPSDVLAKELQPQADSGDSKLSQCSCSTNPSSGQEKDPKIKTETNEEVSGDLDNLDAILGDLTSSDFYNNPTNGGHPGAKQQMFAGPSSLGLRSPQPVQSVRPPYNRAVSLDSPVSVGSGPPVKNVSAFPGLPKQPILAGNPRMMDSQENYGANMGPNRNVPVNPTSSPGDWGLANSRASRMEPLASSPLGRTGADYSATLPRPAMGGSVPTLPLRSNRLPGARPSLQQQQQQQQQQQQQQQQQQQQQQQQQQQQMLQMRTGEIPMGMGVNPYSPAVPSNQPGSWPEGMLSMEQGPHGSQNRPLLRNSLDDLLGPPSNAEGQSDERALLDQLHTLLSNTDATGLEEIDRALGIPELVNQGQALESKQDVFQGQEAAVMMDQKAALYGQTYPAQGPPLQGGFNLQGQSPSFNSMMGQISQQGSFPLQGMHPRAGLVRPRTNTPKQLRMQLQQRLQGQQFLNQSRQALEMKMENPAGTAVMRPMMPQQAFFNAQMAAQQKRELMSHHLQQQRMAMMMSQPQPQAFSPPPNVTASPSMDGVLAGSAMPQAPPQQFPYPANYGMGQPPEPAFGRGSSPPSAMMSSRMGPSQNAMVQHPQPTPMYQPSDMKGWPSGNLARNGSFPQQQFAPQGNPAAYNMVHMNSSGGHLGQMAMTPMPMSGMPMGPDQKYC
CHOP inh conf: confirmation of CHOP induction inhibitors. shares compounds with CHOP inhibitor. AID 504437. CHO-CHOP promoter luciferase reporter, tunicamycin-induced, luminescence. inhibition, % at 10 µM. 2,100 tested, 45% active;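 active = mean of three repeat readings of reporter signal inhibition above a set limit, cut at about 70% in these data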
Of the large screens only hits and unclear results are named; the others gave an inactive call (follow-up assays come after a bar, where shown).

Nc1c(C(=O)Nc2nc3ccccc3s2)sc2nc(-c3cccs3)ccc12	CHOP inhibitor 102 | CHOP inh conf 82
CC(C)c1ccc(NC(=O)CCNS(=O)(=O)c2cccc3nonc23)cc1	none
CCOC(=O)c1c(CN2CCOCC2)n(-c2ccccc2)c2cc(Br)c(O)cc12	CHOP inhibitor 99 | CHOP inh conf 95
Cc1occc1C(=O)Nc1nccs1	none
COc1ccc([N+](=O)[O-])cc1NS(=O)(=O)c1ccc(Cl)c(C(=O)Nc2sc3c(c2C#N)CCCCC3)c1	CHOP inhibitor 105 (no result: Beta2AR agonist) | CHOP inh conf inactive
O=C(Nc1cccc(Cl)c1)C1CCCN(S(=O)(=O)c2ccc(F)cc2)C1 (stereo unspecified)	CHOP inhibitor 99 | CHOP inh conf inactive
CCc1ccc2[nH]c(=O)c(C(c3nnnn3Cc3ccco3)N3CCC(C)CC3)cc2c1 (stereo unspecified)	CHOP inhibitor 99 | CHOP inh conf 77
CNC(=O)[C@H]1O[C@@H](n2cnc3c(NCc4cccc(I)c4)ncnc32)C(O)[C@H]1O (stereo partly specified)	none (no result: Beta2AR agonist, Dynein cargo inh, XBP1 UPR activ, UPR CHOP act, p-CIP stab down)
Cc1[nH]c2ccc(-c3nnc(SCC(=O)c4ccc(F)cc4)o3)cc2c1C	none
Nc1cc(OCC(F)(F)F)cc([N+](=O)[O-])c1	none
O=C(CN1c2cccc3cccc(c23)S1(=O)=O)N1CCN(c2ccccc2)CC1	none (no result: Dynein cargo inh, CHOP inhibitor, p-CIP stab down)
Cc1ccc(-c2nn(-c3ccccc3)cc2/C=N/NC(=O)c2ccc(Br)o2)cc1	CHOP inhibitor 104 | CHOP inh conf 121
CCC1CCc2c(sc(NC(=O)c3ccoc3C)c2C(N)=O)C1 (stereo unspecified)	CHOP inhibitor 102 | CHOP inh conf 102
O=c1c2ccccc2nc2n1CCN2Cc1ccc(Cl)cc1	CHOP inhibitor 99 | CHOP inh conf 95
O=Cc1cccc(OC(=O)c2ccc(Cl)cc2Cl)c1	CHOP inhibitor 101 (no result: Beta2AR agonist) | CHOP inh conf inactive
O=C(Nc1ccccc1O)c1c(O)c2c([nH]c1=O)CCCC2	CHOP inhibitor 103 | CHOP inh conf 126
O=C1C=C(c2ccccc2)C(=O)N1Nc1ccccc1	CHOP inhibitor 107 | CHOP inh conf inactive
CCOC(=O)C1(Cc2ccccc2)CCN(Cc2ccc(C3CCCCO3)s2)CC1 (stereo unspecified)	none
Cc1oc(/C=N/NC(=O)CN(c2ccccc2Br)S(C)(=O)=O)cc1Br	none
O=C(NCCO)/C(=C\c1ccco1)NC(=O)c1ccco1	none (no result: Dynein cargo inh, CHOP inhibitor)
O=S(=O)(c1cccc(Cn2nnc(-c3ccccc3)n2)c1)N1CCOCC1	none (no result: Dynein cargo inh, CHOP inhibitor, p-CIP stab down)
Cc1[nH]c2ccccc2c1C(=O)/C=C/c1ccccc1	none
Cc1ccc(Cn2nc(C)c(NC(=O)c3cc(-c4ccc5c(c4)OCO5)on3)c2C)cc1	CHOP inhibitor 106 (no result: Beta2AR agonist) | CHOP inh conf inactive
O=C(Nc1ccc(S(=O)(=O)Nc2ncccn2)cc1)c1ccc2ncsc2c1	none
COc1ccc(Nc2nc(-c3ccccc3)nc3ccccc23)c(OC)c1	none
CCOC(=O)c1c(NC(=O)COC(=O)CCCOc2ccc(OC)cc2)sc(C(=O)NC)c1C	none (no result: Dynein cargo inh, CHOP inhibitor, p-CIP stab down)
Cc1ccc(S(=O)(=O)N2CCN(C(=O)COC(=O)COc3ccc(Cl)cc3)CC2)c(C)c1	none (no result: Dynein cargo inh, XBP1 UPR activ, UPR CHOP act, CHOP inhibitor, p-CIP stab down)
Cc1ccc(C(C)C)c(OCC(=O)N/N=C/C2CCCCC2)c1	CHOP inhibitor 101 | CHOP inh conf 70
CCOC(=O)C1CCCCN1Cc1ccc(F)c(Br)c1 (stereo unspecified)	CHOP inhibitor 106 | CHOP inh conf inactive
COc1ccc2cc(C(=O)N/N=C/c3sc4ccccc4c3O)ccc2c1	CHOP inhibitor 97 | CHOP inh conf inactive
CC(C)(C)C1COc2ccccc2N1C(=O)c1ccccc1Cl (stereo unspecified)	none (no result: Dynein cargo inh, CHOP inhibitor)
Cn1c(=O)n(CCOc2ccc(Cl)cc2Cl)c2ccccc21	CHOP inhibitor 98 | CHOP inh conf 71
Clc1ccc2ccc3cccnc3c2n1	none (no result: Dynein cargo inh, CHOP inhibitor)
N/C(=N\c1nc(CSc2nc3ccccc3s2)cc(=O)[nH]1)Nc1ccc(F)cc1	CHOP inhibitor 99 | CHOP inh conf inactive
NC(=O)c1ccc(OCC(F)(F)C(F)(F)C(F)(F)C(F)(F)C(F)(F)C(F)F)cc1	none
CCN1/C(=C/C=C/C=C/c2sc3ccccc3[n+]2CC)Sc2ccccc21	CHOP inhibitor 104 (no result: Beta2AR agonist) | CHOP inh conf 119
CS(=O)(=O)c1ncc(Cl)c(C(=O)Nc2ccc(N3CCOCC3)cc2)n1	none (no result: CHOP inhibitor) | CHOP inh conf 117
Cc1cc(C)c(S(=O)(=O)c2ccccc2)c(OC(=O)c2cc(F)c(F)cc2Cl)n1	CHOP inhibitor 107 | CHOP inh conf 139
Cc1ccc(NNC(=S)Nc2ccc(C(C)C)cc2)c(C)c1	CHOP inhibitor 106 | CHOP inh conf inactive
O=C(CSc1nc2ccccc2[nH]1)Nc1nc(-c2cccc(Br)c2)cs1	none
COc1cc(OC)cc(C(=O)N[C@H](C(=O)Nc2nc(-c3ccc(OC)c(OC)c3)cs2)C(C)C)c1	CHOP inhibitor 101 | CHOP inh conf inactive
COc1ccc(Cn2c(=O)oc3ccccc32)cc1F	none (no result: Dynein cargo inh, CHOP inhibitor)
COc1cc(NS(=O)(=O)c2ccc(NC(=S)NC(=O)c3sc4ccccc4c3Cl)cc2)ncn1	CHOP inhibitor 100 (no result: XBP1 UPR activ, UPR CHOP act) | CHOP inh conf inactive
Clc1ccc(-c2n[nH]c3c2CCC3)cc1Cl	CHOP inhibitor 98 | CHOP inh conf inactive
CCCS(=O)(=O)N1CCCC(C(=O)Oc2ccc(Cl)cc2)C1 (stereo unspecified)	none (no result: Dynein cargo inh, CHOP inhibitor)
O=C1CC(=O)Nc2cc(S(=O)(=O)Nc3cccc(C(F)(F)F)c3)ccc2N1	none (no result: Dynein cargo inh, CHOP inhibitor)
Cc1cc(C)c2nc(-c3ccccn3)cc(C(=O)Nc3cc(C)on3)c2c1	CHOP inhibitor 101 | CHOP inh conf 99
COc1ccc(-c2n(Cc3ccccc3)c3ccccc3[n+]2Cc2ccccc2)cc1	none
COC(=O)c1sc(-c2ccc(C(C)(C)C)cc2)cc1NC(=O)c1ccccc1C(=O)O	CHOP inhibitor 106 | CHOP inh conf 116
N#CC1=C(N)N2C(=C(C#N)C1c1ccc(Br)cc1)Nc1ccccc12 (stereo unspecified)	CHOP inhibitor 106 (no result: Beta2AR agonist) | CHOP inh conf 94
Cc1ccc(C(=O)Nc2sc3c(c2C(=O)NCc2ccco2)CCCC3)cc1	CHOP inhibitor 104 | CHOP inh conf inactive
CCOC(=O)c1sc(N/N=C/c2cc(Br)c(O)c(OC)c2)nc1C	none (no result: Dynein cargo inh, CHOP inhibitor)
